Measurements from ChEMBL document CHEMBL3865847, “The synthesis and biological evaluation of alkyl and benzyl naphthyridinium analogs of eupolauridine as potential antimicrobial and cytotoxic agents” (Bioorg Med Chem, 2016).
Values after ≈ are worked out from the molar mass of the structure shown.

Experiments:
Staphylococcus aureus [1] = assay: Antimicrobial activity against Staphylococcus aureus ATCC 6538; type: functional
Outline: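 Staphylococcus aureus grown 24 h in Eugon broth, diluted 1:50 in broth, added to serially diluted samples in 96-well plates (highest final DMSO 2.5%), incubated at 37 °C. Growth measured at 630 nm versus controls. MIC is the lowest concentration inhibiting 80% of growth; IC50 (50% inhibition) comes from concentration versus % growth plots.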

Candida albicans = assay: Antimicrobial activity against Candida albicans B311; type: functional
Outline: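 Cultured in Sabouraud dextrose broth 24 h, counted by hemocytometer, diluted to 10,000 CFU/mL. Added to serially diluted samples in 96-well plates, top final concentration 50 µg/mL (≤2.5% DMSO), incubated 37 °C. Growth by A630. MIC is the lowest concentration giving 80% inhibition against controls; IC50 from concentration versus % growth plots.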

[2] = Cytotoxicity against African green monkey Vero cells assessed as cell growth inhibition at 10 ug/ml after 48 hrs by neutral red dye based assay; type: toxicity; settings: chlorocebus sabaeus
Outline: (§1)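 Cells kept in RPMI-1640 with 10% bovine serum and 60 µg/mL amikacin, 37 °C, 5% CO2. Seeded at 25,000 cells/well, left 24 h to adhere. Samples diluted in RPMI added, highest final concentration 10 µg/mL. Growth measured by neutral red uptake after 48 h exposure.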

[3] = Selectivity index, ratio of IC50 for human DNA topoisomerase 1 to IC50 for Candida albicans DNA topoisomerase 1
[4] = Inhibition of Candida albicans DNA topoisomerase 1 using pHOT1 as substrate after 30 mins by agarose gel electrophoresis
Outline: (§2)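 Relaxation of supercoiled to relaxed DNA by TopoI measured with a commercial TopoI drug kit following kit protocol. IC50 calculated from dose-response curves of % inhibition versus concentration.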

Plasmodium falciparum = assay: Antimalarial activity against Plasmodium falciparum D6 infected in RBC after 48 hrs by lactate dehydrogenase assay; type: functional; settings: D6, 48 h
Outline: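 Parasites grown in A+ human erythrocytes in RPMI 1640 with 10% A+ human serum, 25 mM HEPES, 27 mM bicarbonate, 60 µg/mL amikacin, 37 °C under 90% N2/5% O2/5% CO2. Infected cells exposed 48 h in microtiter wells, highest concentration 4.8 µg/mL. Growth read by Malstat reagent (parasite LDH) with nitro blue tetrazolium reduction, absorbance 630 nm.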

DNA topoisomerase 1 = molecular target: T1, DNA topoisomerase 1 (Homo sapiens, UniProt P11387); assay: Inhibition of human DNA topoisomerase 1 using pHOT1 as substrate after 30 mins by agarose gel electrophoresis; outline: as §2
T1 sequence (P11387 whole entry): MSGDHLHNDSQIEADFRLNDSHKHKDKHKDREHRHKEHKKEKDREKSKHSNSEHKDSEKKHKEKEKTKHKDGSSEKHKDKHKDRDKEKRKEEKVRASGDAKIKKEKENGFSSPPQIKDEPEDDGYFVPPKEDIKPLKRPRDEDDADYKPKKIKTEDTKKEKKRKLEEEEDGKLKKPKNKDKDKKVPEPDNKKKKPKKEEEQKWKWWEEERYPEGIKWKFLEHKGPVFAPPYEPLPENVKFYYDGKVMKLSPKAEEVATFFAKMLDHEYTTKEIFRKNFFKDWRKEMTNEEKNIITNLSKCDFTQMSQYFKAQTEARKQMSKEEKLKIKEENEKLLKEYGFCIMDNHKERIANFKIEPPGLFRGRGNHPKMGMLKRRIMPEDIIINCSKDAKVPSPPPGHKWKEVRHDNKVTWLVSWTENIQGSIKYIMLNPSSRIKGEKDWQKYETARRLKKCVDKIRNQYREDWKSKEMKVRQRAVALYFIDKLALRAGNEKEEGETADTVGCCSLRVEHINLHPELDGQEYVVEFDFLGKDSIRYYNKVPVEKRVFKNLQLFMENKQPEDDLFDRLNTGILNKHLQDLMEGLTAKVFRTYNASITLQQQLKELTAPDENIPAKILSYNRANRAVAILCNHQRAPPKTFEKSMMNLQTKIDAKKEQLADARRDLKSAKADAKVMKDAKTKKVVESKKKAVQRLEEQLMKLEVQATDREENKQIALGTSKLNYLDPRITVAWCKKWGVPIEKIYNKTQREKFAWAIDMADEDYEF

[5] = Cytotoxicity against human SKOV3 cells assessed as cell growth inhibition after 48 hrs by neutral red dye based assay; type: functional; settings: SK-OV-3, 48 h; outline: as §1
[6] = Cytotoxicity against human BT549 cells assessed as cell growth inhibition after 48 hrs by neutral red dye based assay; type: functional; settings: BT-549, 48 h; outline: as §1
[7] = Cytotoxicity against human SK-MEL cells assessed as cell growth inhibition after 48 hrs by neutral red dye based assay; type: functional; outline: as §1
Staphylococcus aureus [8] = assay: Antimicrobial activity against methicillin-resistant Staphylococcus aureus; type: functional
Outline: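 MRSA precultured 24 h, diluted 1:50 in broth, added to serially diluted samples in 96-well plates (highest final DMSO 2.5%), incubated at 37 °C. Growth measured as absorbance at 630 nm versus controls. MIC is the lowest concentration giving 80% inhibition; IC50 (50% inhibition) is read from concentration versus % growth plots.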

[9] = test system: Mycobacterium intracellulare; assay: Antimicrobial activity against Mycobacterium intracellulare ATCC 23068; type: functional
Outline: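 Mycobacterium grown 72 h in Middlebrook medium with OADC supplement, diluted 1:30 in broth. Incubated at 37 °C with diluted samples in 96-well plates, highest final 50 µg/mL, DMSO at most 2.5%. Absorbance at 630 nm. MIC = lowest concentration with 80% growth inhibition relative to controls; IC50 from concentration versus % growth plots.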

Cryptococcus neoformans = assay: Antimicrobial activity against Cryptococcus neoformans ATCC 52657; type: functional
Outline: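 Grown in mycophil broth 72 h, hemocytometer-counted, diluted to 200,000 CFU/mL. Exposed to diluted samples in 96-well plates, maximum final 50 µg/mL (DMSO up to 2.5%), incubated 30 °C. A630 readout. MIC is the lowest concentration inhibiting 80% of growth versus controls; IC50 read from concentration versus % growth graphs.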

Pseudomonas aeruginosa = assay: Antimicrobial activity against Pseudomonas aeruginosa ATCC 15442; type: functional
Outline: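 Pseudomonas grown 24 h in trypticase soy broth, diluted 1:50. Combined with diluted samples in 96-well plates, top final concentration 50 µg/mL (≤2.5% DMSO), 37 °C incubation. Growth read at 630 nm. MIC is the lowest tested concentration inhibiting 80% of growth versus controls; IC50 from concentration versus % growth graphs.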

[10] = Cytotoxicity against human KB cells assessed as cell growth inhibition after 48 hrs by neutral red dye based assay; type: functional; outline: as §1
[11] = Cytotoxicity against African green monkey Vero cells assessed as cell growth inhibition after 48 hrs by neutral red dye based assay; type: toxicity, Chlorocebus sabaeus; outline: as §1

| Structure (SMILES) | IC50 (Staphylococcus aureus [1]) | IC50 (Candida albicans) | MIC80 (Candida albicans) | Activity [2] | Ratio IC50 [3] | IC50 [4] | IC50 (Plasmodium falciparum) | IC50 (DNA topoisomerase 1) | IC50 [5] | IC50 [6] | IC50 [7] | IC50 (Staphylococcus aureus [8]) | MIC80 [9] | IC50 (Cryptococcus neoformans) | MIC80 (Cryptococcus neoformans) | IC50 (Pseudomonas aeruginosa) | IC50 [10] | IC50 at 48 h [11] |
| --- | --- | --- | --- | --- | --- | --- | --- | --- | --- | --- | --- | --- | --- | --- | --- | --- | --- | --- |
| [Br-].c1ccc2c(c1)-c1nccc3cc[n+](Cc4ccc5ccccc5c4)c-2c13 | 20 µg/mL | 0.67 µg/mL | 0.78 µg/mL | Non-Toxic | 0.7 | 21 µg/mL | 0.0195 µg/mL | 70.5 µM | < 1.1 µg/mL | > 10 µg/mL | < 1.1 µg/mL | 22 µg/mL | 50 µg/mL | 0.3 µg/mL | 0.39 µg/mL | 30 µg/mL | 6 µg/mL |  |
| COc1cccc2c1C(=O)c1c(O)c3c(c(O)c1C2=O)C[C@@](O)(C(=O)CO)C[C@@H]3O[C@H]1C[C@H](N)[C@H](O)[C@H](C)O1 [DOXORUBICIN] |  |  |  |  |  |  |  |  | 1.3 µg/mL (≈ 2.39 µM) | 1.35 µg/mL (≈ 2.48 µM) | 1.11 µg/mL (≈ 2.04 µM) |  |  |  |  |  | 1.59 µg/mL (≈ 2.93 µM) | > 10 µg/mL |
| FC(F)(F)c1ccc(C[n+]2ccc3ccnc4c3c2-c2ccccc2-4)cc1.[Br-] | 30 µg/mL | 6.5 µg/mL | 12.5 µg/mL |  | 0.97 | 30 µg/mL | 0.0085 µg/mL | 69.9 µM | 0.08 µg/mL | 0.79 µg/mL | 0.78 µg/mL |  | 50 µg/mL | 0.57 µg/mL | 3.12 µg/mL | 27 µg/mL | 0.54 µg/mL | 6.4 µg/mL |
| C[n+]1c2c3c(nc(-c4ccccc4)cc3c3ccccc31)-c1ccccc1-2.[I-] | 4.5 µg/mL | 0.2 µg/mL | 0.39 µg/mL | Non-Toxic | 0.79 | 0.375 µg/mL |  | 1.01 µM | 4.5 µg/mL | 7.5 µg/mL | 3.5 µg/mL | 5 µg/mL | 50 µg/mL | 0.23 µg/mL | 0.78 µg/mL | 4 µg/mL | > 10 µg/mL |  |
| [Br-].c1ccc(C[n+]2ccc3c4c(nc5ccccc53)-c3ccccc3-c42)cc1 | 5 µg/mL |  |  | Non-Toxic | 0.96 | 0.55 µg/mL | 0.0415 µg/mL | 1.34 µM | 1.2 µg/mL | 6 µg/mL | 1.8 µg/mL | 35 µg/mL | 10 µg/mL | 2.13 µg/mL | 12.5 µg/mL | 4 µg/mL | 2.9 µg/mL |  |
| COc1cc(C[n+]2ccc3ccnc4c3c2-c2ccccc2-4)cc(OC)c1.[Br-] |  | 20 µg/mL | 25 µg/mL | Non-Toxic | 0.83 | 12.5 µg/mL | 0.011 µg/mL | 34.5 µM | < 1.1 µg/mL | > 10 µg/mL | 2 µg/mL | 9 µg/mL | 50 µg/mL | 0.92 µg/mL | 3.12 µg/mL |  | 7 µg/mL |  |
| NC(=O)C[n+]1ccc2ccnc3c2c1-c1ccccc1-3.[Br-] |  |  |  |  |  |  | 0.09 µg/mL |  | > 10 µg/mL |  | 6.5 µg/mL |  |  | 30 µg/mL | 50 µg/mL |  |  | > 10 µg/mL |
| CC[n+]1ccc2ccnc3c2c1-c1ccccc1-3.[I-] | 40 µg/mL | 35 µg/mL | 50 µg/mL | Non-Toxic | 0.67 | 10 µg/mL | 0.0475 µg/mL | 41.6 µM |  |  |  |  |  | 13.3 µg/mL | 25 µg/mL |  |  |  |
| CC[n+]1c2c3c(nc(-c4ccccc4)cc3c3ccccc31)-c1ccccc1-2.[Br-] | 2 µg/mL | 0.04 µg/mL | 0.098 µg/mL |  |  | < 6 µg/mL |  | < 13.7 µM | 4 µg/mL | 8 µg/mL | 1.3 µg/mL | 2 µg/mL | 10 µg/mL | 0.17 µg/mL | 0.39 µg/mL | 2 µg/mL | 6.5 µg/mL | 7.8 µg/mL |
| C[n+]1ccc2cc(-c3ccccc3)nc3c2c1-c1ccccc1-3.[I-] | 20 µg/mL | 0.32 µg/mL | 0.39 µg/mL | Non-Toxic | 2.92 | 35 µg/mL | 0.46 µg/mL | 28.4 µM | < 1.1 µg/mL | 6.2 µg/mL | 9 µg/mL | 20 µg/mL |  | 0.4 µg/mL | 0.78 µg/mL | 25 µg/mL | 7 µg/mL |  |
